Source: ChEMBL document CHEMBL3120062, “Novel 8-(p-substituted-phenyl/benzyl)xanthines with selectivity for the A2A adenosine receptor possess bronchospasmolytic activity” (Eur J Med Chem, 2014)
Active and inactive are the calls of the source. The calls are words filed in the database; no cut-off is given here.

Key:
Adenosine receptor A1 = molecular target: T1, Adenosine receptor A1 (Homo sapiens, UniProt P30542); experiment: Displacement of [3H]-CCPA from human recombinant adenosine A1 receptor expressed in CHO cell membranes after 3 hrs by microbeta counting analysis
T1 sequence (P30542 whole entry): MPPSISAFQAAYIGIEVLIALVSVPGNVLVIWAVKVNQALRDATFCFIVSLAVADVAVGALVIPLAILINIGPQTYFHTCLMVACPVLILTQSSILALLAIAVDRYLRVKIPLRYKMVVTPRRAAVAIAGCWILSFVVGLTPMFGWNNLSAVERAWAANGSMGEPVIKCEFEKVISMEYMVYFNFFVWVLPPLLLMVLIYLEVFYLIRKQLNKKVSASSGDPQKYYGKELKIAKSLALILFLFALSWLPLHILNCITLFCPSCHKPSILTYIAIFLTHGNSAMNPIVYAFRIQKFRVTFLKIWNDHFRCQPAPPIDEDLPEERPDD
How it was run: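 Human A1 receptor stably expressed in CHO cells. Crude membranes (10-50 µg protein) in 50 mM Tris/HCl pH 7.4 were incubated with [3H]CCPA (1 nM) for 3 h at 25 °C, then filtered, washed with ice-cold buffer and counted by scintillation. Nonspecific binding was defined with theophylline. Ki came from non-linear curve fitting; geometric means of 3–5 experiments.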

Cavia porcellus [1] = experiment: Bronchospasmolytic activity in histamine aerosol-induced Dunkin-Hartley guinea pig assessed as time required for onset of bronchospasm at 50 mg/kg, po pretreated for 1 hr followed by histamine aerosol-challenge (reference value: 67 +/- 2 seconds); assay type: functional
Adenosine receptor A2b = molecular target: T2, Adenosine receptor A2b (Homo sapiens, UniProt P29275); experiment: Binding affinity to human recombinant adenosine A2B receptor expressed in CHO cell membranes assessed as inhibition of NECA-stimulated adenylyl cyclase activity after 20 mins
T2 sequence (P29275 whole entry): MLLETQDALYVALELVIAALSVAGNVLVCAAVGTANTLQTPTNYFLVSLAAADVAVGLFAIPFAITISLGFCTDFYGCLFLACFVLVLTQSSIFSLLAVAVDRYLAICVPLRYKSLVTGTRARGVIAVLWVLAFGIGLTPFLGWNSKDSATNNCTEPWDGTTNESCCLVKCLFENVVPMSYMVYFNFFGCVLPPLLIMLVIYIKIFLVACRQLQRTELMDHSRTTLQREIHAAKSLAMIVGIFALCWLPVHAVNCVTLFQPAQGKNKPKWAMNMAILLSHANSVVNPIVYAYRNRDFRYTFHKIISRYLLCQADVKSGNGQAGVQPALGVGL
How it was run: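 Membranes from CHO cells stably expressing the human A2B receptor, prepared fresh by one 54,000 g spin and used immediately in 50 mM Tris/HCl pH 7.4. Concentration-dependent inhibition of NECA-stimulated adenylyl cyclase was measured with about 150,000 cpm [α-32P]ATP for 20 min. Ki was calculated from IC50 with the Cheng–Prusoff equation. Geometric means of 3–5 experiments.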

Cavia porcellus [2] = experiment: Bronchospasmolytic activity in histamine aerosol-induced Dunkin-Hartley guinea pig assessed as duration of jerks at 50 mg/kg, po pretreated for 1 hr followed by histamine aerosol-challenge (reference value: 172 +/- 4 seconds); assay type: functional
Cavia porcellus [3] = experiment: Bronchospasmolytic activity in histamine aerosol-induced Dunkin-Hartley guinea pig assessed as survival at 50 mg/kg, po pretreated for 1 hr followed by histamine aerosol-challenge relative to control; assay type: functional
How it was run: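 Male Dunkin Hartley guinea pigs (250 ± 30 g), 4 per group, fasted overnight. Each animal was given test drug, theophylline or vehicle at 50 mg/kg by mouth in CMC + distilled water, 1 h before challenge. It was then exposed singly in a histamine chamber to 5 ml of 1% histamine aerosolised over 1 min. Onset, jerk duration, severity and death or survival were recorded. Survival is given as % of the group.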

Adenosine receptor A3 = molecular target: T3, Adenosine receptor A3 (Homo sapiens, UniProt P0DMS8); experiment: Displacement of [3H]-HEMADO from human recombinant adenosine A3 receptor expressed in CHO cell membranes after 3 hrs by microbeta counting analysis
T3 sequence (P0DMS8 whole entry): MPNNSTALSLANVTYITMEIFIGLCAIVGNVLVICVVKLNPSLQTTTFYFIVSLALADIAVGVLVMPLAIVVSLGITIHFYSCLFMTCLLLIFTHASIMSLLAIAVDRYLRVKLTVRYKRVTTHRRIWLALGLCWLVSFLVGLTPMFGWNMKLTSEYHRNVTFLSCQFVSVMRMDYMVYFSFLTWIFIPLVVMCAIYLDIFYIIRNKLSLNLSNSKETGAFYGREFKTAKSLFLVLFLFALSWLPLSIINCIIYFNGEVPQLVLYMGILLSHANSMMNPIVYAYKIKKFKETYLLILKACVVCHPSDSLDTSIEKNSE
How it was run: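 Human A3 receptor in stably transfected CHO cell membranes (10-50 µg protein), resuspended in 50 mM Tris/HCl, 10 mM MgCl2, 1 mM EDTA, pH 8.25. Incubated with [3H]HEMADO (1 nM) for 3 h at 25 °C, then filtered, washed and scintillation counted. Nonspecific binding was defined with R-PIA. Ki came from non-linear curve fitting; geometric means of 3–5 experiments.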

Adenosine receptor A2a = Adenosine receptor A2a (Homo sapiens, UniProt P29274); experiment: Displacement of [3H]-NECA from human recombinant adenosine A2A receptor expressed in CHO cell membranes after 3 hrs by microbeta counting analysis
Sequence of Adenosine receptor A2a (P29274 whole entry): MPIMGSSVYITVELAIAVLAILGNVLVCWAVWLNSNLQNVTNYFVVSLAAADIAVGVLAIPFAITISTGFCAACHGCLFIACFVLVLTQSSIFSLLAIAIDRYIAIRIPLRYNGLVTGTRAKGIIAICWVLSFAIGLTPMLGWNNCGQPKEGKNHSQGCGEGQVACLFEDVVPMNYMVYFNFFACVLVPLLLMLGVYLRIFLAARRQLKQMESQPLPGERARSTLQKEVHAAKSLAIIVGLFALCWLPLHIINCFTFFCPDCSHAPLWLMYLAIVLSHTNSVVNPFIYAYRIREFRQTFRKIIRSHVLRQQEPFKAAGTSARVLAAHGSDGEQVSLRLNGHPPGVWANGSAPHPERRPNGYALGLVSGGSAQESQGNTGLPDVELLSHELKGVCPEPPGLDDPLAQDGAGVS
How it was run: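 Crude membranes (10-50 µg protein) from CHO cells stably expressing the human A2A receptor, in 50 mM Tris/HCl pH 7.4. Incubated with [3H]NECA (10 nM) for 3 h at 25 °C, then filtered, washed with ice-cold buffer and scintillation counted. Nonspecific binding was defined with R-PIA. Ki came from non-linear curve fitting; geometric means of 3–5 experiments.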

Homo sapiens [4] = species on record: Homo sapiens; experiment: Selectivity ratio of Ki for human recombinant adenosine A2B receptor to Ki for human recombinant adenosine A2A receptor
Homo sapiens [5] = species on record: Homo sapiens; experiment: Selectivity ratio of Ki for human recombinant adenosine A1 receptor to Ki for human recombinant adenosine A2A receptor
Homo sapiens [6] = species on record: Homo sapiens; experiment: Selectivity ratio of Ki for human recombinant adenosine A3 receptor to Ki for human recombinant adenosine A2A receptor
Cavia porcellus [7] = experiment: Bronchospasmolytic activity in histamine aerosol-induced Dunkin-Hartley guinea pig assessed as severity of bronchospasm at 50 mg/kg, po pretreated for 1 hr followed by histamine aerosol-challenge; assay type: functional, organism-based; set-up: dose 50 mg/kg

Compound: Cn1c(=O)c2[nH]c(Cc3ccc(OCCCCl)cc3)nc2n(C)c1=O
- Ki (Adenosine receptor A1): > 30 µM
- Time (Cavia porcellus [1]): 75 s
- Ki (Adenosine receptor A2b): > 10 µM
- Time (Cavia porcellus [2]): 44 s
- survival at 50 mg/kg (Cavia porcellus [3]): 50%
- Ki (Adenosine receptor A3): > 30 µM
- Ki (Adenosine receptor A2a): > 10 µM

Compound: Cn1c(=O)c2[nH]c(-c3ccc(OCCN4CCCC4)cc3)nc2n(C)c1=O
- Ki (Adenosine receptor A1): 1.2 µM
- Ratio Ki (Homo sapiens [4]): 9.9
- Ratio Ki (Homo sapiens [5]): 6
- Time (Cavia porcellus [1]): 111 s
- Ki (Adenosine receptor A2b): 1.97 µM
- Time (Cavia porcellus [2]): 32 s
- Ratio Ki (Homo sapiens [6]): 23
- survival at 50 mg/kg (Cavia porcellus [3]): 100%
- Ki (Adenosine receptor A3): 4.6 µM
- Ki (Adenosine receptor A2a): 0.2 µM

Compound: Cn1c(=O)c2[nH]c(-c3ccc(OC4CCCC4)cc3)nc2n(C)c1=O
- Ki (Adenosine receptor A1): > 30 µM
- Ratio Ki (Homo sapiens [4]): 14
- Ratio Ki (Homo sapiens [5]): > 420
- Time (Cavia porcellus [1]): 72 s
- Ki (Adenosine receptor A2b): 1 µM
- Time (Cavia porcellus [2]): 35 s
- Ratio Ki (Homo sapiens [6]): > 420
- survival at 50 mg/kg (Cavia porcellus [3]): 50%
- Ki (Adenosine receptor A3): > 10 µM
- Ki (Adenosine receptor A2a): 0.072 µM

Compound: Cn1c(=O)c2[nH]c(-c3ccc(OCCCn4ccnc4)cc3)nc2n(C)c1=O
- Ki (Adenosine receptor A1): 0.89 µM
- Ratio Ki (Homo sapiens [4]): 25
- Ratio Ki (Homo sapiens [5]): 21
- Time (Cavia porcellus [1]): 108 s
- Ki (Adenosine receptor A2b): 1.05 µM
- Time (Cavia porcellus [2]): 71 s
- Ratio Ki (Homo sapiens [6]): 54
- survival at 50 mg/kg (Cavia porcellus [3]): 75%
- Ki (Adenosine receptor A3): 2.27 µM
- Ki (Adenosine receptor A2a): 0.042 µM

Compound: Cn1c(=O)c2[nH]c(-c3ccc(OCCN4CCOCC4)cc3)nc2n(C)c1=O
- Ki (Adenosine receptor A1): 2.58 µM
- Ratio Ki (Homo sapiens [4]): 4.3
- Ratio Ki (Homo sapiens [5]): 8.3
- Time (Cavia porcellus [1]): 104 s
- Ki (Adenosine receptor A2b): 1.34 µM
- Time (Cavia porcellus [2]): 45 s
- Ratio Ki (Homo sapiens [6]): 8.8
- survival at 50 mg/kg (Cavia porcellus [3]): 100%
- Ki (Adenosine receptor A3): 2.74 µM
- Ki (Adenosine receptor A2a): 0.31 µM

Compound: CCN(CC)CCOc1ccc(-c2nc3c([nH]2)c(=O)n(C)c(=O)n3C)cc1
- Ki (Adenosine receptor A1): 1.59 µM
- Ratio Ki (Homo sapiens [4]): 10
- Ratio Ki (Homo sapiens [5]): 6.4
- Time (Cavia porcellus [1]): 115 s
- Ki (Adenosine receptor A2b): 2.59 µM
- Time (Cavia porcellus [2]): 49 s
- Ratio Ki (Homo sapiens [6]): 27
- survival at 50 mg/kg (Cavia porcellus [3]): 75%
- Ki (Adenosine receptor A3): 6.82 µM
- Ki (Adenosine receptor A2a): 0.25 µM

Compound: Cn1c(=O)c2[nH]c(Cc3ccc(OCCCN4CCOCC4)cc3)nc2n(C)c1=O
- Ki (Adenosine receptor A1): > 30 µM
- Time (Cavia porcellus [1]): 108 s
- Ki (Adenosine receptor A2b): > 10 µM
- survival at 50 mg/kg (Cavia porcellus [3]): 100%
- Ki (Adenosine receptor A3): > 30 µM
- Ki (Adenosine receptor A2a): > 10 µM

Compound: Cn1c(=O)c2[nH]c(Cc3ccc(OCCCN4CCC5(CC4)OCCO5)cc3)nc2n(C)c1=O
- Ki (Adenosine receptor A1): > 30 µM
- Ratio Ki (Homo sapiens [4]): > 1.2
- Ratio Ki (Homo sapiens [5]): > 3.7
- Time (Cavia porcellus [1]): 73 s
- Ki (Adenosine receptor A2b): > 10 µM
- Time (Cavia porcellus [2]): 23 s
- Ratio Ki (Homo sapiens [6]): > 3.7
- survival at 50 mg/kg (Cavia porcellus [3]): 50%
- Ki (Adenosine receptor A3): > 30 µM
- Ki (Adenosine receptor A2a): 8.09 µM

Compound: Cn1c(=O)c2[nH]c(-c3ccc(OCCCCl)cc3)nc2n(C)c1=O
- Ki (Adenosine receptor A1): > 10 µM
- Ratio Ki (Homo sapiens [4]): > 220
- Ratio Ki (Homo sapiens [5]): > 220
- Time (Cavia porcellus [1]): 114 s
- Ki (Adenosine receptor A2b): > 10 µM
- Time (Cavia porcellus [2]): 30 s
- Ratio Ki (Homo sapiens [6]): > 670
- survival at 50 mg/kg (Cavia porcellus [3]): 100%
- Ki (Adenosine receptor A3): > 30 µM
- Ki (Adenosine receptor A2a): 0.045 µM

Compound: Cn1c(=O)c2nc[nH]c2n(C)c1=O.O [THEOPHYLLINE]
- Time (Cavia porcellus [1]): 92 s
- Time (Cavia porcellus [2]): 89 s
- survival at 50 mg/kg (Cavia porcellus [3]): 100%

Compound: Cn1c(=O)c2[nH]c(-c3ccc(OCCCN4CCN(Cc5ccccc5Cl)CC4)cc3)nc2n(C)c1=O
- Ki (Adenosine receptor A1): 1.85 µM
- Ratio Ki (Homo sapiens [4]): 1.4
- Activity (Cavia porcellus [7]): Active
- Ratio Ki (Homo sapiens [5]): 15
- Time (Cavia porcellus [1]): 109 s
- Ki (Adenosine receptor A2b): 0.17 µM
- Ratio Ki (Homo sapiens [6]): 57
- survival at 50 mg/kg (Cavia porcellus [3]): 100%
- Ki (Adenosine receptor A3): 6.89 µM
- Ki (Adenosine receptor A2a): 0.12 µM

Compound: Cn1c(=O)c2[nH]c(-c3ccc(OCCC4CCNCC4)cc3)nc2n(C)c1=O
- Ki (Adenosine receptor A1): 1.33 µM
- Ratio Ki (Homo sapiens [4]): 10
- Ratio Ki (Homo sapiens [5]): 4.6
- Time (Cavia porcellus [1]): 121 s
- Ki (Adenosine receptor A2b): 2.9 µM
- Time (Cavia porcellus [2]): 22 s
- Ratio Ki (Homo sapiens [6]): 22
- survival at 50 mg/kg (Cavia porcellus [3]): 75%
- Ki (Adenosine receptor A3): 6.51 µM
- Ki (Adenosine receptor A2a): 0.29 µM

Compound: CN(C)CCOc1ccc(-c2nc3c([nH]2)c(=O)n(C)c(=O)n3C)cc1
- Ki (Adenosine receptor A1): 1.82 µM
- Ratio Ki (Homo sapiens [4]): 12
- Ratio Ki (Homo sapiens [5]): 4.6
- Time (Cavia porcellus [1]): 111 s
- Ki (Adenosine receptor A2b): 4.95 µM
- Time (Cavia porcellus [2]): 39 s
- Ratio Ki (Homo sapiens [6]): 24
- survival at 50 mg/kg (Cavia porcellus [3]): 100%
- Ki (Adenosine receptor A3): 9.38 µM
- Ki (Adenosine receptor A2a): 0.4 µM

Compound: Cn1c(=O)c2[nH]c(Cc3ccc(OCCCn4ccnc4)cc3)nc2n(C)c1=O
- Ki (Adenosine receptor A1): > 30 µM
- Ratio Ki (Homo sapiens [4]): > 3.2
- Ratio Ki (Homo sapiens [5]): > 9.5
- Time (Cavia porcellus [1]): 83 s
- Ki (Adenosine receptor A2b): > 10 µM
- Ratio Ki (Homo sapiens [6]): > 9.5
- survival at 50 mg/kg (Cavia porcellus [3]): 50%
- Ki (Adenosine receptor A3): > 30 µM
- Ki (Adenosine receptor A2a): 3.17 µM
